Measured values taken from ChEMBL document CHEMBL1122229, “alpha-adrenoreceptor reagents. 1. Synthesis of some 1,4-benzodioxans as selective presynaptic alpha 2-adrenoreceptor antagonists and potential antidepressants” (J Med Chem, 1983).
Activity calls are given as the source filed them. The rule behind the calls is not given here.

Key:
[1] = target: T1, Adrenergic receptor alpha-1 (Rattus norvegicus) (UniProt P15823+P23944+P43140); experiment: In vitro postsynaptic agonist potency at alpha-1 adrenergic receptor in rat anococcygeus muscle relative to phenylephrine; IA means inactive.; type: functional, tissue-based
Summary of the method: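 Rat anococcygeus muscle (male Sprague–Dawley rats, 200–250 g) suspended at 0.5 g initial tension in a 50-mL organ bath. […] Standard dose-response curves were run before and after the analogue's curve.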

[2] = In vitro antagonism at Alpha-2 adrenergic receptor in rat or mouse vas deferens relative to RX781094.; type: functional
Summary of the method: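 Prostatic half of vas deferens from male Sprague–Dawley rats (200–250 g; Krebs, 30 °C, 95% O2/5% CO2, 0.1 Hz, 3-ms, 40 V) or from mice (magnesium-free Krebs, 100–140 V). Tension 0.5 g; isometric twitch recording. […] The concentration giving 50% reversal of the inhibition was compared with standard 5 in the same tissue.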

[3] = target: T2, Adrenergic receptor alpha-2 (Rattus norvegicus) (UniProt P22086+P19328+P22909); experiment: In vitro presynaptic agonist potency at alpha-2 adrenergic receptor in rat or mouse vas deferens relative to clonidine; IA means inactive; type: functional, tissue-based
Summary of the method: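 Field-stimulated rat or mouse vas deferens (Krebs, 30 °C, 95% O2/5% CO2, 3-ms pulses at 0.1 Hz) with isometric twitch recording. […] Standard dose-response curves were run before and after the analogue's curve.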

[4] = target: T1, Adrenergic receptor alpha-1 (Rattus norvegicus); experiment: In vitro postsynaptic antagonist potency at alpha-1 adrenergic receptor in rat anococcygeus relative to compound 5 (RX781094); type: functional
[5] = target: T1, Adrenergic receptor alpha-1 (Rattus norvegicus); experiment: Ratio of presynaptic antagonist potency to postsynaptic antagonist potency; type: functional
[6] = target: T2, Adrenergic receptor alpha-2 (Rattus norvegicus); experiment: In vitro presynaptic antagonist potency at alpha-2 adrenergic receptor in rat or mouse vas deferens relative to compound 5 (RX781094); type: functional, tissue-based
Summary of the method: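 Prostatic halves of rat vas deferens (male Sprague–Dawley rats, 200–250 g; Krebs, 30 °C, 95% O2/5% CO2; 3-ms, 40 V, 0.1 Hz field pulses) or mouse vas deferens (Mg-free Krebs, 30 °C; 3-ms pulses, 0.1 Hz, 100–140 V) were used, with isometric twitch recording. […] The concentration giving 50% reversal was compared with the RX781094 standard in the same tissue.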

[7] = test system: Alpha-2 adrenergic receptor (Rattus norvegicus); experiment: In vitro presynaptic antagonist potency at alpha-2 adrenergic receptor in rat or mouse vas deferens; IA means compound is inactive.
[8] = target: T1, Adrenergic receptor alpha-1 (Rattus norvegicus); experiment: In vitro postsynaptic antagonist potency at alpha-1 adrenergic receptor in rat anococcygeus relative to compound 5 (RX781094); AG means compound is agonist.; type: functional; settings: filed as agonist
[9] = target: T2, Adrenergic receptor alpha-2 (Rattus norvegicus); experiment: In vitro presynaptic agonist potency at alpha-2 adrenergic receptor in rat or mouse vas deferens relative to clonidine; type: functional, tissue-based
Summary of the method: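 Field-stimulated rat or mouse vas deferens under 0.5 g tension, at 0.1 Hz with 3-ms pulses, 30 °C, gassed with 95% O2/5% CO2. Contractions were recorded isometrically. Standard dose-response curves were run before and after each analogue curve. Potency was expressed relative to the standard in the same experiment.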

[10] = target: T1, Adrenergic receptor alpha-1 (Rattus norvegicus); experiment: In vitro postsynaptic agonist potency at alpha-1 adrenergic receptor in rat anococcygeus muscle relative to phenylephrine; type: functional, tissue-based
[11] = target: T1, Adrenergic receptor alpha-1 (Rattus norvegicus); experiment: In vitro postsynaptic antagonist potency at alpha-1 adrenergic receptor in rat anococcygeus relative to compound 5 (RX781094); IA means compound is inactive.; type: functional
[12] = test system: Alpha-2 adrenergic receptor (Rattus norvegicus); experiment: In vitro presynaptic agonist potency at alpha-2 adrenergic receptor in rat or mouse vas deferens relative to clonidine; Inactive
[13] = target: T1, Adrenergic receptor alpha-1 (Rattus norvegicus); experiment: In vitro postsynaptic antagonist potency at alpha-1 adrenergic receptor in rat anococcygeus.; type: functional

Agonist potency [1] | Agonist potency [3] | Antagonist potency [4] | Selectivity [5] | Antagonist potency [6] | SMILES | Antagonist potency [2] | further results
inactive | inactive | 0.25 | 0.016 | 0.004 | c1ccc2c(c1)OCC(Cc1ncc[nH]1)O2 (centres undefined) | – | –
inactive | inactive | 0.1 | – | – | COCC/N=C(\N)C1COc2ccccc2O1 (centres undefined) | – | Antagonist potency [7]: inactive
inactive | inactive | 0.1 | 0.01 | 0.001 | CCCC/N=C(\NCCCC)C1COc2ccccc2O1 (centres undefined) | – | –
inactive | inactive | < 0.023 | – | < 0.0003 | Nc1noc(CC2COc3ccccc3O2)n1 (centres undefined) | – | –
inactive | inactive | – | – | – | c1ccc2c(c1)OCC(C1=NCCS1)O2 (centres undefined) | – | Antagonist potency [11]: inactive; Antagonist potency [7]: inactive
– | inactive | – | – | 0.01 | N=C(N)C1COc2ccccc2O1 (centres undefined) | – | Agonist potency [10]: 0.05
inactive | inactive | 0.01 | 0.01 | 0.0001 | CC1(C)CN=C(C2COc3ccccc3O2)N1 (centres undefined) | – | –
inactive | inactive | – | – | – | c1ccc2c(c1)OCC(c1nn[nH]n1)O2 (centres undefined) | – | Antagonist potency [11]: inactive; Antagonist potency [7]: inactive
inactive | inactive | 0.03 | 0.01 | 0.0003 | N=C(NCCc1ccccc1)C1COc2ccccc2O1 (centres undefined) | – | –
inactive | inactive | < 0.02 | – | 0.0003 | c1ccc2c(c1)OCC(c1nc3ccccc3[nH]1)O2 (centres undefined) | – | –
inactive | inactive | – | – | – | N=C(NN1CCOCC1)C1COc2ccccc2O1 (centres undefined) | – | Antagonist potency [11]: inactive; Antagonist potency [7]: inactive
inactive | inactive | 0.1 | 0.1 | 0.01 | c1ccc2c(c1)OCC(C1=NCCCN1)O2 (centres undefined) | – | –
inactive | inactive | < 0.023 | – | 0.013 | c1ccc2c(c1)OCC(Cn1ccnc1)O2 (centres undefined) | – | –
inactive | inactive | 0.01 | 0.1 | 0.001 | c1ccc2c(c1)OCC(c1ncc[nH]1)O2 (centres undefined) | – | –
inactive | inactive | 0.01 | 0.01 | 0.0001 | N=C(C1COc2ccccc2O1)N1CCCCC1 (centres undefined) | – | –
inactive | – | – | – | – | Nc1nc(N)nc(C2COc3ccccc3O2)n1 (centres undefined) | – | Antagonist potency [11]: inactive; Agonist potency [12]: inactive; Antagonist potency [7]: inactive
inactive | inactive | 0.14 | 0.33 | 0.045 | c1ccc2c(c1)OCC(CC1=NCCN1)O2 (centres undefined) | – | –
inactive | inactive | 0.1 | 0.003 | 0.0003 | CN1CCN=C1C1COc2ccccc2O1 (centres undefined) | – | –
– | inactive | – | – | – | NC(=NO)C1COc2ccccc2O1 (centres undefined) | – | Antagonist potency [13]: 0.01
inactive | – | 0.1 | 0.01 | 0.001 | COc1cccc(OC)c1OCC/N=C(\N)C1COc2ccccc2O1 (centres undefined) | – | Agonist potency [9]: 0.0001
inactive | inactive | 1 | 0.003 | 0.003 | CC1CN=C(C2COc3ccccc3O2)N1 (centres undefined) | – | –
inactive | inactive | 0.024 | – | < 0.001 | N/C(=N\CCCO)C1COc2ccccc2O1 (centres undefined) | – | –

Further lines, the molecule ahead of its results:

SMILES | Agonist potency [1] | Agonist potency [3] | Antagonist potency [4] | Selectivity [5] | Antagonist potency [6] | Antagonist potency [2] | further results
O=[N+]([O-])c1cccc2c1OC(C1=NCCN1)CO2 (centres undefined) | inactive | inactive | 0.09 | 0.22 | – | 0.02 | –
c1ccc2cc3c(cc2c1)OCC(C1=NCCN1)O3 (centres undefined) | inactive | inactive | 0.01 | 0.1 | 0.001 | – | –
Clc1cccc2c1OC(C1=NCCN1)CO2 (centres undefined) | – | – | – | – | – | 0.49 | Antagonist potency [8]: Agonist; Agonist potency [9]: 0.67; Agonist potency [10]: 0.4
Cc1cccc2c1OC(C1=NCCN1)CO2 (centres undefined) | – | – | – | – | 0.5 | – | Antagonist potency [8]: Agonist; Agonist potency [9]: 0.01; Agonist potency [10]: 2.1
COc1ccc2c(c1)OCC(C1=NCCN1)O2 (centres undefined) | – | inactive | – | – | – | 0.006 | Agonist potency [10]: 0.005
COc1cccc2c1OC(C1=NCCN1)CO2 (centres undefined) | inactive | inactive | 0.9 | 0.14 | – | 0.12 | –
CC(C)(C)c1ccc2c(c1)OCC(C1=NCCN1)O2 (centres undefined) | inactive | inactive | 0.1 | 0.1 | 0.01 | – | –
Oc1cccc2c1OC(C1=NCCN1)CO2 (centres undefined) | inactive | inactive | 0.2 | 0.2 | – | 0.04 | –
O=[N+]([O-])c1ccc2c(c1)OCC(C1=NCCN1)O2 (centres undefined) | inactive | inactive | < 0.02 | – | – | <0.0003 | –
Fc1ccc2c(c1)OCC(C1=NCCN1)O2 (centres undefined) | inactive | – | 0.1 | 0.1 | – | 0.01 | Agonist potency [12]: inactive
Oc1ccc2c(c1)OCC(C1=NCCN1)O2 (centres undefined) | – | – | – | – | – | 0.017 | Antagonist potency [8]: Agonist; Agonist potency [9]: 0.015; Agonist potency [10]: 0.55
Oc1cccc2c1OCC(C1=NCCN1)O2 (centres undefined) | – | – | – | – | – | 0.018 | Antagonist potency [8]: Agonist; Agonist potency [12]: inactive; Agonist potency [10]: 0.017
Cc1cc2c(cc1C)OC(C1=NCCN1)CO2 (centres undefined) | inactive | – | 0.64 | 0.1 | – | 0.06 | Agonist potency [12]: inactive
Cc1ccc(C)c2c1OCC(C1=NCCN1)O2 (centres undefined) | – | – | – | – | – | 0.005 | Antagonist potency [8]: Agonist; Agonist potency [9]: 0.19; Agonist potency [10]: 2.5
Oc1ccc2c(c1)OC(C1=NCCN1)CO2 (centres undefined) | – | – | – | – | – | 0.036 | Antagonist potency [8]: Agonist; Agonist potency [9]: 0.15; Agonist potency [10]: 1.1
Clc1ccc2c(c1)OCC(C1=NCCN1)O2 (centres undefined) | – | – | 1 | 0.01 | – | 0.01 | Agonist potency [12]: inactive; Agonist potency [10]: 0.005
COc1cccc2c1OCC(C1=NCCN1)O2 (centres undefined) | – | inactive | – | – | – | 0.001 | Antagonist potency [11]: inactive; Agonist potency [10]: 5
COc1ccc2c(c1)OC(C1=NCCN1)CO2 (centres undefined) | inactive | inactive | 0.225 | 0.09 | – | 0.02 | –
Brc1ccc2c(c1)OCC(C1=NCCN1)O2 (centres undefined) | – | – | – | – | – | 0.01 | Antagonist potency [11]: inactive; Agonist potency [12]: inactive; Agonist potency [10]: 0.05
Clc1ccc(Cl)c2c1OCC(C1=NCCN1)O2 (centres undefined) | – | – | – | – | 0.26 | – | Antagonist potency [8]: Agonist; Agonist potency [9]: 0.02; Agonist potency [10]: 0.55
Clc1cc2c(cc1Cl)OC(C1=NCCN1)CO2 (centres undefined) | inactive | – | 0.3 | 0.01 | 0.003 | – | Agonist potency [12]: inactive
